Source: PubChem (several laboratories)
Hits are enriched below; roughly 8.9% of the tested compounds scored in any of these assays.
HSV replic up – enhancers of HSV replication in host cells, fold increase, host cell viability; HSV replication augmentation in cells; maximum fold increase; actives 0.005% (n = 220,000); AID 1956, 2009; in the data active = maximum fold increase above about 1.5; inconclusive = no clear call, values can overlap the other calls; tested in PC3 cells
L major viab – Leishmania major promastigote growth inhibition, primary screen; Leishmania major promastigotes, resazurin fluorescence viability; inhibition, % at 10 µM; actives 9% (n = 200,000); AID 1063, 2008; in the data active = inhibition above about 50%;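 also: promastigotes grown with compound for 44 hours at 28 °C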
Dynein cargo inh – inhibitors of GR-EGFP nuclear translocation, primary screen, dynein cargo transport inhibitor project, imaging, high-content, 3617.4 mouse cells; test concentration mostly 20 µM; stimulated with dexamethasone, 1 µM; active compounds read low; z-score, hits read low; actives 0.47% (n = 220,000); AID 1381, 2008;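 active = plate z-score of nuclear minus cytoplasmic receptor signal below a set negative limit, without overly bright fluorescence or cell loss, cut at about -3.5 in these data, passing the limit was not always enough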;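 also: z-score of nuclear minus cytoplasmic ring GR-EGFP intensity difference per well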
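Buffer or medium: tetracycline-free induction medium containing charcoal-stripped FBS / Reagent: dexamethasone agonist, 1.0 µM final, for 30 min / Technique: automated 10x imaging of fixed Hoechst-stained cells / Times: induction 48 h, compound 1 h, agonist 30 min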
bCat nuc transl – modulators of beta-catenin nuclear translocation, primary screen, imaging, HeLa cells, immunofluorescence, high-content; AID 1665, 2009; nuclear translocation activity, % at 5 µM; actives 0.3% (n = 190,000);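 active = nuclear translocation activity above 50% at 5 µM, with a well cell count of 50 or more; inconclusive = wells under 50 cells across six images, flagged as toxic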;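 also: per-cell ratio of nuclear to cytoplasmic median beta-catenin stain intensity; plate controls were DMSO negative control for no effect and GSK-3 inhibitor IX positive control for full effect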
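assay system = human HeLa cells, endogenous beta-catenin | times = compound treatment 24 h, 37°C, 5% CO2 | detection = Anti-beta-catenin immunofluorescence on PFA-fixed, Triton-permeabilized cells, DAPI nuclei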
MT stabilizer – microtubule stabilizers in HeLa cells, primary screen, imaging, high-content imaging; HeLa tubulin immunostaining HCS, 24 h; share of cells brighter than vehicle mean+2SD; % tubulin-high responders, % at 10 µM; actives 0.83% (n = 200,000); AID 2205, 2009;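 active = plate Z-score above 3 for both tubulin-high and condensed-nucleus cell shares, with cell loss under 80%, at 10 µM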;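 also: anti alpha tubulin signal scored within the nucleus-defined area of each cell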
Starred values were filed as active, the others as inactive; i = inactive; ? = inconclusive; . = no result shown.

SMILES | HSV replic up | L major viab | Dynein cargo inh | bCat nuc transl | MT stabilizer
c1ccc2c(Nc3ccc4c(c3)OCCO4)c3c(nc2c1)CCCC3 | i | 99* | -1 | 1 | 4
Cc1ccn2c(NC(=O)c3cccs3)c(-c3ccccc3)nc2c1 | i | 6 | -0.15 | -1 | 6
O=C1CC(c2cccc(Br)c2)c2cc3c(cc2N1)CCC3 (stereo not given) | . | 3 | 0.43 | 0 | 28*
O=C(CCc1ccccc1)Nc1nnc(-c2ccc3c(c2)OCCO3)o1 | i | 70* | -0.31 | -1 | 2
CCN1C(=O)c2cccc3c(S(=O)(=O)Nc4ccncc4)ccc1c23 | i | -3 | -2 | -3 | 2
Cc1cc(N2CCCC2)nc(-c2ccccc2O)n1 | i | -4 | -0.14 | . | 2
CC1CCN(CCC(=O)Nc2ccc3c(c2)CCC3)CC1 | i | 84* | 3.5 | -1 | 3
COc1ccc(-n2cc(C(=O)Nc3cc([N+](=O)[O-])ccc3OC)c3ccccc3c2=O)cc1 | i | 77* | 0.53 | -2 | 2
O=C(c1ccccc1)N1CCN(C(=O)c2ccccc2)CC1 | i | -5 | 0.94 | 1 | 3
Cc1nc2ccc(NC(=O)Cc3cccc(F)c3)cc2s1 | i | 62* | 0.86 | -3 | 1
CCOC(=O)N1CCC(NCCNC(=O)c2cccs2)CC1 | i | 88* | -0.13 | 1 | 4
COc1ccc(Nc2cc(C(=O)NCCCN3CCN(C)CC3)c3ccccc3n2)cc1 | i | 5 | -6.9 | 0 | 6
CC(=O)CC(C)(C)S(=O)(=O)c1ccc(Oc2ccc(S(=O)(=O)C(C)(C)CC(C)=O)cc2)cc1 | i | -8 | -0.3 | 0 | 4
CS(=O)(=O)N1CCN(C(=O)C2c3ccccc3Oc3ccccc32)CC1 | i | -5 | 0.57 | -1 | 2
CN(C)c1ccc(-c2n(C)c3ccccc3[n+]2C)cc1 | i | 100* | -0.73 | 0 | 1
COC(=O)C(C)N(C#N)c1nc(NC(C)C)nc(SC)n1 (stereo not given) | i | 21 | -1.2 | . | 1
N=c1n(CCN2CCCCC2)c2ccccc2n1CC(O)c1ccc(Cl)c(Cl)c1 (stereo not given) | i | 100* | -3.3 | 4 | 6
CC(=O)c1c(C(C)=O)c(C)n(-c2ccc(C)c(NC(=O)c3ccccc3Cl)c2)c1C | i | 53* | 3.1 | 0 | 3
Oc1ccc(-c2cn3cc(C(F)(F)F)ccc3n2)cc1 | i | 51* | 0.088 | -1 | 6
N=c1c2c(n(Cc3cccc(Cl)c3)c3c1CCC3)CCCC2 | i | 100* | 0.0024 | -1 | 2
O=C(NCc1cccs1)C1CCCN1C(=O)Nc1cccc(Cl)c1 (stereo not given) | i | 34 | 0.45 | 1 | 4
CN(Cc1ccccc1F)c1nc(-c2cccs2)nc2ccccc12 | i | 79* | -0.37 | 0 | 2
Cc1nnc(N(Cc2ccco2)C(=O)c2cccc(C#N)c2)s1 | i | -3 | -0.11 | . | 3
CCOc1ccc(C(NC(=O)c2ccco2)c2ccc(OC)c(OC)c2)cc1 (stereo not given) | i | -3 | 1.4 | -2 | 3
Cc1ccc(N=c2ssnc2Cl)cc1 | i | -11 | -0.53 | -3 | 2
SMILES | HSV replic up | L major viab | Dynein cargo inh | bCat nuc transl | MT stabilizer
O=C(c1ccccc1)c1ccc(N2CCCC2)cc1 | i | 34 | 0.8 | -2 | 3
CC(NC(=O)c1ccc(F)cc1)c1ccc(F)cc1 (stereo not given) | i | 56* | -0.38 | . | 5
C/C(CCN1CCc2nc(-c3ccccc3)c(-c3ccccc3)cc2C1)=N\OC[C@@H](C)[C@H](OCc1ccccc1)C(C)C | i | 4 | -0.54 | . | 3
Cc1cccc(C2CC(c3ccc(Cl)cc3)Nc3nc(N)nn32)c1 (stereo not given) | i | 64* | -0.15 | -3 | 4
O=C(CSc1nnc(-c2cccs2)o1)Nc1cccc(S(=O)(=O)N2CCCCC2)c1 | i | 51* | 0.43 | 0 | 2
Cc1cc(N2CCCCC2)nc(N)n1 | i | 52* | -0.42 | -3 | 4
COc1cc2c(cc1OC)C(C)N(C(=O)c1cccc([N+](=O)[O-])c1)CC2 (stereo not given) | i | 4 | 1.1 | 0 | 2
Cc1ccccc1NC(=O)N1c2ccccc2CC1C (stereo not given) | i | -1 | 0.38 | -1 | 5
COc1ccc(NCc2nnc(SCCN3CCCCC3)n2-c2ccc(C)cc2)cc1 | i | 2 | -1 | 1 | 4
CCCCCNC(=O)c1ccc2c(=O)n(CC3CCCO3)c(=O)[nH]c2c1 (stereo not given) | i | -1 | -0.32 | -2 | 3
Fc1ccc(OCCOCCNCC2CCCO2)cc1 (stereo not given) | i | 31 | -0.81 | 0 | 2
C=CCOC(=O)C1=C(C)NC(=S)NC1/C=C/c1ccccc1 (stereo not given) | i | 89* | 0.093 | . | 2
CCOc1nc(NCc2ccco2)nc(Nc2ccc(OC)cc2)n1 | i | 84* | 0.086 | 0 | 1
Cc1ccc2nc3sc(C(=O)N4CCCc5ccccc54)c(N)c3cc2c1 | i | 29 | -0.62 | 0 | 28*
